Measured values as given in ChEMBL document CHEMBL3232902, “PMPA and PMEA prodrugs for the treatment of HIV infections and human papillomavirus (HPV) associated neoplasia and cancer” (Eur J Med Chem, 2014).
pEC50, pIC50: −log10 of the molar value.

Columns and labels:
[1] = system: Human immunodeficiency virus 1; test: Antiviral activity against Human immunodeficiency virus 1 3B infected in human CEM cells assessed as inhibition of virus-induced giant cell formation after 4 to 5 days by microscopic analysis; assay type: functional, organism-based, CCRF-CEM
How it was run: (§1)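 CEM cells (~3×10^5/mL) were infected with 100 CCID50/mL HIV-1 IIIB or HIV-2 ROD with compound dilutions. After 4–5 days at 37°C, syncytium formation was scored microscopically. EC50 is the concentration inhibiting giant cell formation by 50%.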

[2] = system: Human immunodeficiency virus 2; test: Antiviral activity against Human immunodeficiency virus type 2 ROD infected in human CEM cells assessed as inhibition of virus-induced giant cell formation after 4 to 5 days by microscopic analysis; assay type: functional, organism-based, ISOLATE ROD, CCRF-CEM; settings: Human immunodeficiency virus 2, ISOLATE ROD, CCRF-CEM; how it was run: as §1
[3] = Cytotoxicity against human CEM cells; assay type: cell-based, CCRF-CEM; settings: CEM (CCRF-CEM) cells
Human alphaherpesvirus 1 [4] = test: Antiviral activity against Herpes simplex virus KOS infected in HEL cells assessed as inhibition of virus-induced cytopathicity; assay type: functional, organism-based; settings: Human alphaherpesvirus 1, KOS, HEL
How it was run: (§2)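 Confluent HEL cell cultures were inoculated with 100 CCID50 of virus in the presence of varying compound concentrations. Cytopathicity or plaque formation was scored once untreated infected controls reached completion. EC50 is the concentration inhibiting virus-induced cytopathicity by 50%.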

Human alphaherpesvirus 2 = test: Antiviral activity against Herpes simplex virus G infected in HEL cells assessed as inhibition of virus-induced cytopathicity; assay type: functional, organism-based, strain G; settings: Human alphaherpesvirus 2, strain G, HEL; how it was run: as §2
Human alphaherpesvirus 1 [5] = test: Antiviral activity against thymidine kinase-deficient acyclovir-resistant Herpes simplex virus KOS infected in HEL cells assessed as inhibition of virus-induced cytopathicity; assay type: functional, organism-based; settings: Human alphaherpesvirus 1, KOS; how it was run: as §2
Vaccinia virus = test: Antiviral activity against Vaccinia virus Lederle infected in HEL cells assessed as inhibition of virus-induced cytopathicity; assay type: functional, organism-based; settings: Orthopoxvirus vaccinia; how it was run: as §2
[6] = Cytotoxicity against HEL cells assessed as change in cellular morphology by microscopic analysis; assay type: cell-based; settings: human, read-out: MIC
How it was run: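 Uninfected HEL monolayers were exposed to compound. Minimal cytotoxic concentration is the concentration causing microscopically visible alteration of cell morphology.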

L1210 = test: Cytostatic activity against mouse L1210 cells after 48 hrs by coulter counting analysis; assay type: functional, cell-based
How it was run: (§3)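 (5-7.5)×10^4 cells/well were incubated with compound at 37°C, for 48 h (L1210) or 72 h (CEM, HeLa), then counted by Coulter counter. IC50 is the concentration inhibiting proliferation by 50%.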

CCRF-CEM = test: Cytostatic activity against human CEM cells after 72 hrs by coulter counting analysis; assay type: functional, cell-based; settings: Homo sapiens, CCRF-CEM, 72 h; how it was run: as §3
HeLa [7] = test: Cytostatic activity against human HeLa cells after 72 hrs by coulter counting analysis; assay type: functional, cell-based; settings: Homo sapiens, HeLa, 72 h; how it was run: as §3
SiHa [8] = test: Antiproliferative activity against human SiHa cells infected with HPV-16 after 72 hrs by flow cytometric analysis; assay type: functional, cell-based
How it was run: (§4)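 SiHa (HPV16+), HeLa (HPV18+) and C33A (HPV-) cervical carcinoma lines grown in DMEM with 10% FBS at 37°C, 5% CO2. Seeded 4×10^3 cells/well and left to adhere 24 h. Treated in triplicate with 1, 10 and 100 μM of compound formulated in ~1% DMSO/PBS pH 7.4.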

HeLa [9] = test: Antiproliferative activity against human HeLa cells infected with HPV-18 after 72 hrs by flow cytometric analysis; assay type: functional, cell-based; how it was run: as §4
[10] = Antiproliferative activity against human C33A cells after 72 hrs by flow cytometric analysis; assay type: cell-based, C-33-A; settings: Homo sapiens, C-33-A, 72 h; how it was run: as §4
SiHa [11] = test: Antiproliferative activity against human SiHa cells infected with HPV-16 after 96 hrs by trypan blue staining-based Neubauer haemocytometric analysis; assay type: functional, cell-based
How it was run: (§5)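 SiHa and HPV16+ M08 vulval keratinocytes (VIN3 biopsy-derived) were seeded at 4×10^3 cells/well; human epidermal keratinocytes (EpiLife medium) at 3.5×10^4 cells/well. All adhered 24 h, then were exposed to 0.1 and 1 μM compound in replicate for 96 h at 37°C. Cells were trypsinised, resuspended in PBS and counted in 0.4% trypan blue on a haemocytometer.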

[12] = Antiproliferative activity against human M08 cells infected with HPV-16 after 96 hrs by trypan blue staining-based Neubauer haemocytometric analysis; assay type: functional, cell-based; settings: M08, 96 h; how it was run: as §5
[13] = Antiproliferative activity against human epidermal keratinocytes after 96 hrs by trypan blue staining-based Neubauer haemocytometric analysis; assay type: cell-based; settings: Keratinocyte; how it was run: as §5
[14] = Human immunodeficiency virus 1, 3B, CCRF-CEM

SMILES	pEC50 [1, 14]	pEC50 [2]	CC50 [3]	pEC50 (Human alphaherpesvirus 1 [4])	pEC50 (Human alphaherpesvirus 2)	pEC50 (Human alphaherpesvirus 1 [5])	pEC50 (Vaccinia virus)	MCC [6]	pIC50 (L1210; Mus musculus, L1210, 48 h)	pIC50 (CCRF-CEM)	pIC50 (HeLa [7])	pIC50 (SiHa [8])	pIC50 (HeLa [9]; Homo sapiens, HeLa, 72 h)	pIC50 [10]	pIC50 (SiHa [11])	pIC50 [12]	pIC50 [13]	pEC50 ([1]; ccrf-cem)	pIC50 (L1210; l1210)	pIC50 (HeLa [9]; hela)
C[C@H](Cn1cnc2c(N)ncnc21)OCP(=O)(O)O [TENOFOVIR ANHYDROUS]	5.41	5.43	> 500000 nM	3.98	3.91	3.82	< 4.00	> 100 µM	4.96	5.16	4.77									
C[C@H](NP(=O)(COCCn1cnc2c(N)ncnc21)N[C@@H](C)C(=O)OCC(C)(C)C)C(=O)OCC(C)(C)C	7.62	7.72	200 nM	6.52	6.70	6.52	5.57	> 100 µM	6.62	6.70	5.80	6.18	6.22	6.08	6.08	6.09	6.52			
C[C@H](Cn1cnc2c(N)ncnc21)OCP(=O)(N[C@@H](C)C(=O)OCc1ccccc1)N[C@@H](C)C(=O)OCc1ccccc1	7.52	7.85	6900 nM	5.00	5.52	5.15	4.70	> 100 µM	3.92	< 3.30	< 3.30									
Nc1ncnc2c1ncn2CCOCP(=O)(O)O [ADEFOVIR]	5.08	5.09	≥ 50000 nM	5.33	5.20	5.15		> 100 µM	5.52	4.62	3.74			5.11						
C[C@H](Cn1cnc2c(N)ncnc21)OCP(=O)(N[C@@H](C)C(=O)OCc1ccccc1)Oc1cccc2ccccc12 (stereo not given in full)	7.72	7.96	4400 nM	5.89	6.15	6.10	5.26	> 100 µM	5.43	5.36	4.96									
C[C@H](NP(=O)(COCCn1cnc2c(N)ncnc21)N[C@@H](C)C(=O)OCc1ccccc1)C(=O)OCc1ccccc1	7.40	7.60	140 nM	6.15	6.60	6.22	5.30	> 100 µM	6.68	6.85	6.17									
C[C@H](Cn1cnc2c(N)ncnc21)OCP(=O)(N[C@@H](C)C(=O)OCC(C)(C)C)N[C@@H](C)C(=O)OCC(C)(C)C	8.40	8.70	1200 nM	5.82	6.15	5.70	5.22	> 100 µM	5.82	5.92	5.40	6.14	6.27	6.15						
C[C@H](Cn1cnc2c(N)ncnc21)OCP(=O)(N[C@@H](C)C(=O)OCC(C)(C)C)Oc1ccccc1 (stereo not given in full)	7.74	7.92	2300 nM	5.89	6.15	6.00	5.10	> 100 µM	5.40	5.64	5.10									
C[C@H](NP(=O)(COCCn1cnc2c(N)ncnc21)Oc1cccc2ccccc12)C(=O)OCC(C)(C)C (stereo not given in full)	7.49	7.72	45 nM	6.60	7.00	6.70	5.80	> 100 µM	7.17	7.35	6.04	6.22	6.30	6.27	7.05	7.32	7.12			
C[C@H](Cn1cnc2c(N)ncnc21)OCP(=O)(N[C@@H](C)C(=O)OCC(C)(C)C)Oc1cccc2ccccc12 (stereo in doubt; 15)		8.15	6900 nM	5.82	6.15	5.70	5.40	> 100 µM		5.16	4.77			5.12				8.05	5.25	6.28
C[C@H](Cn1cnc2c(N)ncnc21)OCP(=O)(N[C@@H](C)C(=O)OCC(C)(C)C)Oc1cccc2c1CCCC2 (stereo not given in full)	7.96	8.05	2000 nM	5.85	5.85	5.26	4.98	> 100 µM	5.89	5.70	5.28									
C[C@H](NP(=O)(COCCn1cnc2c(N)ncnc21)Oc1ccccc1)C(=O)OCC(C)(C)C (stereo not given in full)	7.25	7.36	400 nM	6.22	6.82	6.26	5.43	> 100 µM	6.82	6.40	5.66									
C[C@H](NP(=O)(COCCn1cnc2c(N)ncnc21)Oc1cccc2ccccc12)C(=O)OCc1ccccc1 (stereo not given in full)	7.52	7.30	120 nM	7.70	8.10	6.15	5.02	> 100 µM	7.39	6.92	5.80									
